According to ChEMBL document CHEMBL1140136, “Structural modifications of N-(1,2,3,4-tetrahydronaphthalen-1-yl)-4-aryl-1-piperazinehexanamides: influence on lipophilicity and 5-HT7 receptor activity. Part III” (J Med Chem, 2008):
Activity calls are given as the source filed them. No cut-off for these calls is given here.

Legend:
[1] = target: 5-hydroxytryptamine receptor 7 (Cavia porcellus) (UniProt P50407); experiment: Agonist activity at 5HT7 receptor assessed as relaxation of substance P-induced Dunkin-Hartley guinea pig ileum contraction relative to 5-carboxamidotryptamine; format: functional, tissue-based; set-up: scale not given: the % may be the effect or the level left
5-hydroxytryptamine receptor 7 (Cavia porcellus), sequence (P50407 whole entry): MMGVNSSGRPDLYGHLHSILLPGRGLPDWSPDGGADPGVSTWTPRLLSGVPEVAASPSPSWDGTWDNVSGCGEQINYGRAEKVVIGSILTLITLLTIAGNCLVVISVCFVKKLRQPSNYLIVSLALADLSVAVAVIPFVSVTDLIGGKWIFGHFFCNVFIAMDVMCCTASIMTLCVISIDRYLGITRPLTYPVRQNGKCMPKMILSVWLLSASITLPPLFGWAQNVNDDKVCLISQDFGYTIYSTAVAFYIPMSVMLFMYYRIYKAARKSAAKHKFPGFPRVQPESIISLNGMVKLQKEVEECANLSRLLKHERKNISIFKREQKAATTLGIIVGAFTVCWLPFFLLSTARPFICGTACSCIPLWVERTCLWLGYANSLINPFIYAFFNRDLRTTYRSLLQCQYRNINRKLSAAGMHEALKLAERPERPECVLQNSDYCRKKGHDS
Outline: (§1)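 Male Dunkin-Hartley guinea pigs (300-350 g); 3 cm proximal ileum segments were held under 1.0 g tension in Krebs-Henseleit at 37 °C, gassed with 95% O2/5% CO2. The bath contained 1 µM atropine, ketanserin and pyrilamine. Compound (0.001-10 µM) or the 5-CT reference was added 5 min before 100 nM substance P, giving noncumulative curves. Read-out was % reduction of contraction height; EC50 by nonlinear fitting.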

[2] = target: 5-hydroxytryptamine receptor 7 (Rattus norvegicus, UniProt P32305); experiment: Displacement of [3H]LSD from rat cloned 5HT7 receptor expressed in HEK293 cells; format: cell-based
5-hydroxytryptamine receptor 7 (Rattus norvegicus, UniProt P32305), sequence (P32305 whole entry): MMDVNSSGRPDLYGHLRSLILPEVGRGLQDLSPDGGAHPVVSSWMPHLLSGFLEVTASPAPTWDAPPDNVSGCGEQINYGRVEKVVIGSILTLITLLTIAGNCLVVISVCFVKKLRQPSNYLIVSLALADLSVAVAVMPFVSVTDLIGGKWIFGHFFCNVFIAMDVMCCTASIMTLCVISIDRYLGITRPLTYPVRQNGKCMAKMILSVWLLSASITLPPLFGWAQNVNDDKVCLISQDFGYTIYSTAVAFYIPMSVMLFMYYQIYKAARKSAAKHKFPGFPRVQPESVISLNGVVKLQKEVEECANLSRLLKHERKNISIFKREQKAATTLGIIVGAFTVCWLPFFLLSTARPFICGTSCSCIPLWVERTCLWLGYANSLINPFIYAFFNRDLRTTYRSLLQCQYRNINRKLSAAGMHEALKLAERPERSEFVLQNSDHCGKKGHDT
Outline: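 Rat recombinant 5-HT7 membranes (30 µg) from HEK-293 cells, with 2.5 nM [3H]-LSD and 6-9 compound concentrations. Incubated 60 min at 37 °C in 50 mM Tris, 10 mM MgCl2, 0.5 mM EDTA, pH 7.4, then filtered. Nonspecific binding with 10 µM 5-CT. Ki via Cheng-Prusoff; three experiments in triplicate.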

[3] = target: T1, 5-hydroxytryptamine receptor 1A (Homo sapiens, UniProt P08908); experiment: Displacement of [3H]8-OH-DPAT from human cloned 5HT1A receptor expressed in HEK293 cells; format: cell-based
T1 sequence (P08908 whole entry): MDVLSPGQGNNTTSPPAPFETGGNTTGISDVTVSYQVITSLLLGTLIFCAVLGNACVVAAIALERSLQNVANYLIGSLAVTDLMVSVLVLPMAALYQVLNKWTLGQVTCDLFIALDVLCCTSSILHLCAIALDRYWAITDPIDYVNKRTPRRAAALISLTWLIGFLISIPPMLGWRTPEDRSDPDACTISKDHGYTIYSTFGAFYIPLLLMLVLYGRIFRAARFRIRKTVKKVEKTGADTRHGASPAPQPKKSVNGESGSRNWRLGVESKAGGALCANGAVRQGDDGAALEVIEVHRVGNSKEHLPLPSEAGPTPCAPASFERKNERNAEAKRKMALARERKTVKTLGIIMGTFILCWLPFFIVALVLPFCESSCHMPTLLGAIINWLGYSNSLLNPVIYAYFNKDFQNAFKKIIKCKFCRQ
Outline: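 Membranes (40 µg) from HEK-293 cells stably expressing human 5-HT1A, with 1.0 nM [3H]-8-OH-DPAT and compound (0.1 nM-10 µM). Incubated 120 min at 37 °C in 50 mM Tris-HCl pH 7.4, 5 mM MgSO4, then filtered. Nonspecific binding with 10 µM 5-HT. Ki by nonlinear fit and Cheng-Prusoff; three experiments in triplicate.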

[4] = target: D(2) dopamine receptor (Homo sapiens, UniProt P14416); experiment: Displacement of [3H]spiroperidol from human cloned dopamine D2L receptor expressed in rat C6 cells; format: cell-based
D(2) dopamine receptor, sequence (P14416 whole entry): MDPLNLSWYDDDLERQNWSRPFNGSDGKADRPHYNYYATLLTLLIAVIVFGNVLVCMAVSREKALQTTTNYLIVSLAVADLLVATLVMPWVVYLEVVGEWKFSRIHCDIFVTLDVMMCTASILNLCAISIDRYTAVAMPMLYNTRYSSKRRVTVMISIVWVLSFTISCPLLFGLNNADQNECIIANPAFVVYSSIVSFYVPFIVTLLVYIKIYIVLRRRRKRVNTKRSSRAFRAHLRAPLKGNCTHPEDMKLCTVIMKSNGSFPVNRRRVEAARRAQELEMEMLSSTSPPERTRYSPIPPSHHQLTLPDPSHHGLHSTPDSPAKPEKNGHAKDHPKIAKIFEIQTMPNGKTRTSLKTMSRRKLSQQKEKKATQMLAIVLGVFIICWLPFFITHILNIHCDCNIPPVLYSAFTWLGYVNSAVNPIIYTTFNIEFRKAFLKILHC

[5] = Selectivity for rat cloned 5HT7 over human cloned 5HT1A
[6] = Selectivity for rat cloned 5HT7 over human cloned dopamine D2
[7] = target: T2, 5-hydroxytryptamine receptor 7 (Cavia porcellus, UniProt P50407); experiment: Agonist activity at 5HT7 receptor assessed as relaxation of substance P-induced Dunkin-Hartley guinea pig ileum contraction; format: functional, tissue-based; outline: as §1
T2 sequence (P50407 whole entry): as the sequence (P50407 whole entry) above

[8] = target: 5-hydroxytryptamine receptor 7 (Rattus norvegicus) (UniProt P32305); experiment: Displacement of [3H]LSD from rat cloned 5HT7 receptor expressed in HEK293 cells at […]; format: cell-based
5-hydroxytryptamine receptor 7 (Rattus norvegicus), sequence (P32305 whole entry): as the sequence (P32305 whole entry) above

[9] = target: 5-hydroxytryptamine receptor 7 (Cavia porcellus) (UniProt P50407); experiment: Agonist activity at 5HT7 receptor assessed as relaxation of substance P-induced Dunkin-Hartley guinea pig ileum contraction at 2 mM; format: functional, tissue-based
Outline: (§2)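 Guinea pig ileum was contracted by 100 nM substance P in Krebs-Henseleit with atropine, ketanserin and pyrilamine (1 µM each). Agonist tests were repeated after 5-HT7 desensitization: 60 min equilibration with 3 µM 5-CT, bath changed every 15 min. Relaxation was scored at single test concentrations as % reduction in contraction height.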

[10] = target: 5-hydroxytryptamine receptor 7 (Cavia porcellus) (UniProt P50407); experiment: Agonist activity at 5HT7 receptor assessed as relaxation of substance P-induced Dunkin-Hartley guinea pig ileum contraction at 3 mM; format: functional, tissue-based; outline: as §2
[11] = target: 5-hydroxytryptamine receptor 7 (Cavia porcellus) (UniProt P50407); experiment: Agonist activity at 5HT7 receptor assessed as relaxation of substance P-induced Dunkin-Hartley guinea pig ileum contraction at 1 mM; format: functional, tissue-based; outline: as §2
[12] = Elimination half life in CD1 albino mouse brain at 10 mg/kg, ip; format: ADME, organism-based; set-up: dose 10 mg/kg, route intraperitoneal; details: read-out: beta t1/2
Outline: (§3)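 Male CD1 albino mice (25-30 g), 10 mg/kg i.p., 3 mice per time point. Brains were removed, blotted, frozen, homogenized in water (1 g/10 mL) and extracted twice with hexane/isoamyl alcohol. Parent and 1-arylpiperazine metabolite were measured by RP-HPLC-UV at 230 nm. LLOQ about 0.1 µg/g; no residual-blood correction. Cmax read directly, AUC by linear trapezoidal rule, t1/2 by noncompartmental analysis.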

[13] = test system: Mus musculus; experiment: AUC in CD1 albino mouse brain at 10 mg/kg, ip; format: ADME, organism-based; set-up: dose 10 mg/kg, route intraperitoneal; details: in vivo; outline: as §3
[14] = Cmax in CD1 albino mouse brain at 10 mg/kg, ip after 60 mins; format: ADME, organism-based; set-up: dose 10 mg/kg, route intraperitoneal; outline: as §3
[15] = target: T2, 5-hydroxytryptamine receptor 7; experiment: Antagonist activity at 5HT7 receptor assessed as inhibition of 2-[6-[4-(2-Diphenyl)-1-piperazinyl]-1-oxohexyl]-1,2,3,4-tetrahydroisoquinoline mediated relaxation of substance P-induced Dunkin-Hartley guinea pig ileum contraction; format: functional, tissue-based; details: read-out: pA2 (converted)
Outline: (§4)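 Male Dunkin-Hartley guinea pigs (300-350 g); whole proximal ileal segments (~3 cm) held under 1.0 g tension in Krebs-Henseleit, 95% O2/5% CO2, 37 °C. Bath contained 1 µM atropine, ketanserin and pyrilamine. Contraction evoked by 100 nM substance P; agonist added 5 min before; selective 5-HT7 antagonist at 0.1-3 µM; isometric tension relaxation, noncumulative curves.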

[16] = target: T2, 5-hydroxytryptamine receptor 7; experiment: Antagonist activity at 5HT7 receptor assessed as inhibition of 4-(2-Diphenyl)-N-(4-pyridinylmethyl)-1-piperazinehexanamide mediated relaxation of substance P-induced Dunkin-Hartley guinea pig ileum contraction; format: functional, tissue-based; details: read-out: pA2 (converted); outline: as §4
[17] = target: T2, 5-hydroxytryptamine receptor 7; experiment: Antagonist activity at 5HT7 receptor assessed as inhibition of N-(4-Cyanophenylmethyl)-4-(2-diphenyl)-1-piperazinehexanamide mediated relaxation of substance P-induced Dunkin-Hartley guinea pig ileum contraction; format: functional, tissue-based; details: read-out: pA2 (converted); outline: as §4
[18] = Cmax in CD1 albino mouse brain at 10 mg/kg, ip after 120 mins; format: ADME, organism-based; set-up: dose 10 mg/kg, route intraperitoneal; outline: as §3
[19] = Cmax in CD1 albino mouse plasma at 10 mg/kg, ip after 30 mins; format: ADME, organism-based; set-up: dose 10 mg/kg, route intraperitoneal
Outline: (§5)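 Male CD1 mice (25-30 g) received 10 mg/kg ip, with 3 mice per time point. Heparinized trunk blood gave plasma; brain was homogenized in water (1 g/10 mL). Samples were extracted with hexane/isoamyl alcohol and assayed by RP-HPLC-UV at 230 nm with an internal standard. Quantification limits were 0.1 µg/mL plasma and 0.1 µg/g brain. Cmax and its time were read from the data.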

[20] = species: Mus musculus; experiment: Ratio of plasma AUC to brain AUC in CD1 albino mouse; format: ADME, organism-based; details: in vivo
Outline: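 Male CD1 mice (25-30 g) were dosed at 10 mg/kg ip, 3 per time point. Trunk blood plasma and brain homogenate were extracted with hexane/isoamyl alcohol and analysed by RP-HPLC-UV at 230 nm. Quantification limit was ~0.1 µg/mL or µg/g. AUC was calculated by the linear trapezoidal rule, noncompartmental, extrapolated to infinity where possible.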

[21] = Cmax in CD1 albino mouse brain at 10 mg/kg, ip after 30 mins; format: ADME, organism-based; set-up: dose 10 mg/kg, route intraperitoneal; outline: as §5
[22] = Elimination half life in CD1 albino mouse plasma at 10 mg/kg, ip; details: read-out: beta t1/2
[23] = test system: Mus musculus; experiment: Volume of distribution in CD1 albino mouse plasma at 10 mg/kg, ip; details: in vivo
[24] = Plasma concentration in CD1 albino mouse at 10 mg/kg, ip after 1 hr; format: ADME, organism-based; set-up: dose 10 mg/kg, route intraperitoneal; outline: as §5
[25] = Cmax in CD1 albino mouse plasma at 10 mg/kg, ip after 15 mins

Structure (SMILES) | Ki [2] | Ki [3] | Ki [4] | further results
NCCc1c[nH]c2ccc(C(N)=O)cc12 |  |  |  | Activity [1]: 100%
COc1ccccc1N1CCN(CCCCCC(=O)NCc2ccc(OS(C)(=O)=O)cc2)CC1 | 71 nM | 29 nM | 91 nM | 
O=C(CCCCCN1CCN(c2ccccc2-c2ccccc2)CC1)NCc1ccncc1 | 0.98 nM | 70 nM | 185 nM | Selectivity ratio [5]: 25; Selectivity ratio [6]: 95; EC50 [7]: 310 nM; Activity [1]: 87%
O=C(CCCCCN1CCN(c2ccccc2-c2ccccc2)CC1)NCc1ccccc1 |  | 161 nM | 503 nM | Activity [8]: 62%; Activity [9]: Active; Activity [10]: Active; Activity [11]: inactive; EC50 [7]: 4500 nM
COc1ccccc1N1CCN(CCCCCC(=O)N2CCc3ccccc3C2)CC1 | 31 nM | 40 nM | 22 nM | 
CC(C)c1ccccc1N1CCN(CCCCCC(=O)N2Cc3ccccc3C2)CC1 | 54 nM | 22 nM | 65 nM | 
O=C(CCCCCN1CCN(c2ccccc2-c2ccccc2)CC1)N1CCc2ccccc2C1 | 3.81 nM | 95 nM | 362 nM | Selectivity ratio [5]: 25; Selectivity ratio [6]: 95; EC50 [7]: 490 nM; Activity [1]: 89%
CSc1ccccc1N1CCN(CCCCCC(=O)NCc2ccc(C#N)cc2)CC1 | 9 nM | 94 nM | 5.3 nM | 
CC(C)c1ccccc1N1CCN(CCCCCC(=O)NCc2ccc(C#N)cc2)CC1 | 8.6 nM | 53 nM | 20 nM | 
CSc1ccccc1N1CCNCC1 |  |  |  | half-life [12]: 1 h; AUC [13]: 85 µg/min/mL; Cmax [14]: 500 ng/g
CC(C)c1ccccc1N1CCN(CCCCCC(=O)N2CCc3ccccc3C2)CC1 | 6 nM | 3.7 nM | 1.3 nM | 
COc1ccccc1N1CCN(CCCCCC(=O)NCc2ccc(C#N)cc2)CC1 | 296 nM | 43 nM | 311 nM | 
CC(C)c1ccccc1N1CCN(CCCCCC(=O)NCc2ccncc2)CC1 | 5.1 nM | 325 nM | 21 nM | 
CS(=O)(=O)Oc1ccc(CNC(=O)CCCCCN2CCN(c3ccccc3-c3ccccc3)CC2)cc1 | 5.7 nM | 106 nM | 723 nM | 
CSc1ccccc1N1CCN(CCCCCC(=O)NCc2ccncc2)CC1 | 34.8 nM | 8.2 nM | 64 nM | 
CSc1ccccc1N1CCN(CCCCCC(=O)NCc2ccc(OS(C)(=O)=O)cc2)CC1 | 148 nM | 10.3 nM | 30 nM | 
CC1CCN(CC[C@H]2CCCN2S(=O)(=O)c2cccc(O)c2)CC1 |  |  |  | Kb [15]: 15.8 nM; Kb [16]: 11 nM; Kb [17]: 20.4 nM
CC(C)c1ccccc1N1CCN(CCCCCC(=O)NCc2ccc(OS(C)(=O)=O)cc2)CC1 | 76 nM | 57 nM | 7.8 nM | 
CC(C)c1ccccc1N1CCN(CCCCCC(=O)NCc2ccccc2)CC1 | 215 nM | 139 nM | 9.2 nM | 
CSc1ccccc1N1CCN(CCCCCC(=O)NCc2ccccc2)CC1 | 22 nM | 12 nM | 33 nM | 
CSc1ccccc1N1CCN(CCCCCC(=O)N2CCc3ccccc3C2)CC1 | 32.9 nM | 2.04 nM | 40 nM | 
O=C(CCCCCN1CCN(c2ccccc2-c2ccccc2)CC1)N1Cc2ccccc2C1 | 8.3 nM | 124 nM | 93 nM | 
CSc1ccccc1N1CCN(CCCCCC(=O)N2Cc3ccccc3C2)CC1 | 42 nM | 1.07 nM | 96 nM | 
COc1ccccc1N1CCN(CCCCCC(=O)NCc2ccccc2)CC1 | 224 nM | 13 nM | 226 nM | 
c1ccc(-c2ccccc2N2CCNCC2)cc1 |  |  |  | half-life [12]: 1.45 h; Cmax [18]: 410 ng/g; AUC [13]: 94 µg/min/mL
COc1ccccc1N1CCN(CCCCCC(=O)NCc2ccncc2)CC1 | 389 nM | 19 nM | 501 nM | 
COc1ccccc1N1CCN(CCCCCC(=O)N2Cc3ccccc3C2)CC1 | 179 nM | 3.2 nM | 730 nM | 
N#Cc1ccc(CNC(=O)CCCCCN2CCN(c3ccccc3-c3ccccc3)CC2)cc1 | 0.58 nM |  | 142 nM | Cmax [19]: 760 ng/mL; Ratio AUC [20]: 0.7; Cmax [21]: 540 ng/g; half-life [12]: 1.15 h; EC50 [7]: 600 nM; Activity [1]: 82%; half-life [22]: 1.08 h; Vd [23]: 11 L/kg
CSc1ccccc1N1CCN(CCCCCC(=O)NC2CCCc3ccccc32)CC1 (stereo not given) |  |  |  | concentration at 1 h [24]: < 100 ng/mL; Cmax [21]: 580 ng/g; half-life [12]: 0.333 h; Cmax [25]: 310 ng/mL
